Measurements: article PMC4410974 (Clinical cancer research : an official journal of the …, 2012)

Test: Sirolimus whole blood pharmacokinetics
Assay type: in vivo, human
Details: for AUC(0-inf) / Cmax / half-life / AUC / Tmax: human, whole blood, oral; for AUC: AUC [SD]; for Tmax: Tmax [SD]
Summary of the method: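 Advanced-cancer patients received oral sirolimus once weekly as 1 mg tablets. Week 1 was sirolimus alone. From week 2, ketoconazole was added: 200 mg bid on day 1, then 200 mg daily for 3 days. Whole blood was sampled predose and at 0.25, 0.5, 1, 2, 4, 8, 24 and 48 h in weeks 1–2, and predose in week 3. Analysis was noncompartmental. Cohort doses were re-estimated toward the target AUC assuming dose–AUC linearity.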

[1] = 30 mg, sirolimus alone study, 4 hours apart (total 60 mg), N=5, mean
[2] = 30 mg, sirolimus alone study, 24 hours apart (total 60 mg), N=3, mean
[3] = 45 mg, sirolimus alone study, 24 hours apart (total 90 mg), N=2, mean

SMILES: CO[C@H]1C[C@@H]2CC[C@@H](C)[C@@](O)(O2)C(=O)C(=O)N2CCCC[C@H]2C(=O)O[C@H]([C@H](C)C[C@@H]2CC[C@@H](O)[C@H](OC)C2)CC(=O)[C@H](C)/C=C(\C)[C@@H](O)[C@@H](OC)C(=O)[C@H](C)C[C@H](C)/C=C/C=C/C=C/1C [Sirolimus]
- AUC(0-inf) (1 mg, sirolimus 1 mg, with ketoconazole, n=6): 935 ng·h/mL
- AUC(0-inf) (1 mg, sirolimus 1 mg, without ketoconazole, n=6): 186 ng·h/mL
- Cmax (1 mg, Cmax, sirolimus 1 mg, with ketoconazole, n=6): 25.4 ng/mL
- Cmax (1 mg, Cmax, sirolimus 1 mg, without ketoconazole, n=6): 5.4 ng/mL
- half-life (1 mg, T1/2, sirolimus 1 mg, without ketoconazole, n=6): 82 h
- AUC(0-inf) (2 mg, sirolimus 2 mg, with ketoconazole, n=6): 1350 ng·h/mL
- AUC(0-inf) (2 mg, sirolimus 2 mg, without ketoconazole, n=6): 271 ng·h/mL
- AUC(0-inf) (3 mg, sirolimus 3 mg, with ketoconazole, n=6): 2450 ng·h/mL
- AUC(0-inf) (3 mg, sirolimus 3 mg, without ketoconazole, n=6): 400 ng·h/mL
- Cmax (3 mg, Cmax, sirolimus 3 mg, with ketoconazole, n=6): 49.2 ng/mL
- half-life (3 mg, T1/2, sirolimus 3 mg, with ketoconazole, n=6): 84 h
- half-life (3 mg, T1/2, sirolimus 3 mg, without ketoconazole, n=6): 35 h
- AUC(0-inf) (4 mg, sirolimus 4 mg, with ketoconazole, n=6): 2900 ng·h/mL
- AUC(0-inf) (4 mg, sirolimus 4 mg, without ketoconazole, n=6): 456 ng·h/mL
- Cmax (4 mg, Cmax, sirolimus 4 mg, with ketoconazole, n=6): 66.8 ng/mL
- Cmax (4 mg, Cmax, sirolimus 4 mg, without ketoconazole, n=6): 21.3 ng/mL
- half-life (4 mg, T1/2, sirolimus 4 mg, without ketoconazole, n=6): 36 h
- AUC(0-inf) (5 mg, sirolimus 5 mg, with ketoconazole, n=6): 3140 ng·h/mL
- AUC(0-inf) (5 mg, sirolimus 5 mg, without ketoconazole, n=6): 676 ng·h/mL
- Cmax (5 mg, Cmax, sirolimus 5 mg, with ketoconazole, n=6): 71.2 ng/mL
- Cmax (5 mg, Cmax, sirolimus 5 mg, without ketoconazole, n=6): 25.8 ng/mL
- half-life (5 mg, T1/2, sirolimus 5 mg, with ketoconazole, n=6): 57 h
- half-life (5 mg, T1/2, sirolimus 5 mg, without ketoconazole, n=6): 35 h
- AUC(0-inf) (6 mg, sirolimus 6 mg, with ketoconazole, n=3): 2620 ng·h/mL
- AUC(0-inf) (6 mg, sirolimus 6 mg, without ketoconazole, n=3): 510 ng·h/mL
- Cmax (6 mg, Cmax, sirolimus 6 mg, with ketoconazole, n=3): 74.6 ng/mL
- Cmax (6 mg, Cmax, sirolimus 6 mg, without ketoconazole, n=3): 15 ng/mL
- half-life (6 mg, T1/2, sirolimus 6 mg, without ketoconazole, n=3): 78 h
- AUC(0-inf) (8 mg, sirolimus 8 mg, with ketoconazole, n=1): 1620 ng·h/mL
- AUC(0-inf) (8 mg, sirolimus 8 mg, without ketoconazole, n=1): 420 ng·h/mL
- Cmax (8 mg, Cmax, sirolimus 8 mg, with ketoconazole, n=1): 85.2 ng/mL
- Cmax (8 mg, Cmax, sirolimus 8 mg, without ketoconazole, n=1): 25.2 ng/mL
- half-life (8 mg, T1/2, sirolimus 8 mg, with ketoconazole, n=1): 34 h
- half-life (8 mg, T1/2, sirolimus 8 mg, without ketoconazole, n=1): 18 h
- AUC(0-inf) (16 mg, sirolimus 16 mg, with ketoconazole, n=2): 5010 ng·h/mL
- Cmax (16 mg, Cmax, sirolimus 16 mg, with ketoconazole, n=2): 123 ng/mL
- half-life (16 mg, T1/2, sirolimus 16 mg, with ketoconazole, n=2): 32 h
- AUC [1]: 2050 ng·h/mL
- AUC [2]: 3680 ng·h/mL
- Cmax (30 mg, Cmax [SD], sirolimus alone study, 4 hours apart (total 60 mg), N=5, mean): 32.9 ng/mL
- Cmax (30 mg, Cmax [SD], sirolimus alone study, 24 hours apart (total 60 mg), N=3, mean): 83.9 ng/mL
- Tmax [1]: 2.2 h
- Tmax [2]: 2.3 h
- AUC [3]: 3360 ng·h/mL
- Cmax (45 mg, Cmax [SD], sirolimus alone study, 24 hours apart (total 90 mg), N=2, mean): 42.8 ng/mL
- Tmax [3]: 2.1 h
- CL/F (sirolimus 1 mg, with ketoconazole, n=6): 1.2 L/h
- CL/F (sirolimus 1 mg, without ketoconazole, n=6): 10.3 L/h
- CL/F (sirolimus 2 mg, with ketoconazole, n=6): 1.8 L/h
- CL/F (sirolimus 2 mg, without ketoconazole, n=6): 9.5 L/h
- CL/F (sirolimus 3 mg, with ketoconazole, n=6): 1.6 L/h
- CL/F (sirolimus 3 mg, without ketoconazole, n=6): 8.0 L/h
- CL/F (sirolimus 4 mg, with ketoconazole, n=6): 2.1 L/h
- CL/F (sirolimus 4 mg, without ketoconazole, n=6): 10.0 L/h
- CL/F (sirolimus 5 mg, with ketoconazole, n=6): 2.8 L/h
- CL/F (sirolimus 5 mg, without ketoconazole, n=6): 9.0 L/h
- CL/F (sirolimus 6 mg, with ketoconazole, n=3): 2.6 L/h
- CL/F (sirolimus 6 mg, without ketoconazole, n=3): 15.6 L/h
- CL/F (sirolimus 8 mg, with ketoconazole, n=1): 4.9 L/h
- CL/F (sirolimus 8 mg, without ketoconazole, n=1): 19.1 L/h
- CL/F (sirolimus 15 mg, with grapefruit juice, n=5): 5.9 L/h
- CL/F (sirolimus 15 mg, without grapefruit juice, n=5): 20.5 L/h
- CL/F (sirolimus 16 mg, with ketoconazole, n=2): 3.2 L/h
- CL/F (sirolimus 16 mg, without ketoconazole, n=2): 11.2 L/h
- CL/F (sirolimus 20 mg, with grapefruit juice, n=5): 11.5 L/h
- CL/F (sirolimus 20 mg, without grapefruit juice, n=5): 36.9 L/h
- CL/F (sirolimus 25 mg, with grapefruit juice, n=4): 9.2 L/h
- CL/F (sirolimus 25 mg, without grapefruit juice, n=4): 32.6 L/h
- CL/F (sirolimus 30 mg, with grapefruit juice, n=5): 12.6 L/h
- CL/F (sirolimus 30 mg, without grapefruit juice, n=5): 18.7 L/h
- CL/F (sirolimus 35 mg, with grapefruit juice, n=8): 12.8 L/h
- CL/F (sirolimus 35 mg, without grapefruit juice, n=8): 29.4 L/h
- CL/F [SD] (sirolimus alone study, 30 mg, 4 hours apart (total 60 mg), N=5, mean): 19.786 [15.2] l/h
- CL/F [SD] (sirolimus alone study, 30 mg, 24 hours apart (total 60 mg), N=3, mean): 17.087 [2.90] l/h
- CL/F [SD] (sirolimus alone study, 45 mg, 24 hours apart (total 90 mg), N=2, mean): 26.842 [1.1] l/h
- CL/F [SD] (sirolimus alone study, dose cohort 10 mg, N=6, mean): 16.922 [6.08] l/h
- CL/F [SD] (sirolimus alone study, dose cohort 20 mg, N=7, mean): 18.736 [11.0] l/h
- CL/F [SD] (sirolimus alone study, dose cohort 30 mg, N=6, mean): 16.148 [10.4] l/h
- CL/F [SD] (sirolimus alone study, dose cohort 60 mg, N=8, mean): 19.588 [13.6] l/h
- Sirolimus dose at which target AUC of 3810 ng-hr/ml was achieved/observed (sirolimus plus grapefruit juice study): 25 mg
- Sirolimus dose at which target AUC of 3810 ng-hr/ml was achieved (sirolimus plus ketoconazole study): 16 mg
